Experiments:
KG-1 = assay: Antiproliferative activity against human KG-1 cells assessed as reduction in cell viability incubated for 72 hrs by MTT assay; assay type: functional, cell-based; details: KG-1, 72 h
Outline: (§1)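 Growth inhibition after 72 h continuous exposure of HCT-116 colorectal carcinoma or KG-1 acute myelogenous leukemia cells; concentration giving 50% inhibition taken from dose–response curves.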

HCT-116 [1] = assay: Antiproliferative activity against human HCT-116 cells assessed as reduction in cell viability incubated for 72 hrs by MTT assay; assay type: functional, cell-based; details: HCT-116, 72 h; outline: as §1
HCT-116 [2] = assay: Antitumor activity against human HCT-116 cells xenografted in athymic nude mouse assessed as tumor growth inhibition at 25 mg/kg, po administered for 26 days relative to control; assay type: functional; details: HCT-116, po, 624 h, time 26 day
Outline: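 Subcutaneous HCT-116 human colorectal carcinoma xenografts in athymic female nude mice; oral dosing at 25 mg/kg over a 26-day period, with capecitabine given as positive control; tumor growth followed, N = 3, SD shown.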

SK-BR-3 [3] = assay: Induction of DNA damage in human SK-BR-3 cells assessed as increase in tail DNA measured at 1 uM after 72 hrs by neutral comet assay relative to control; assay type: functional; details: in the assay text read “alkaline comet assay” for “neutral comet assay”
Outline: (§2)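 Comet assay scoring DNA damage as % DNA in tail; cells exposed to 0.5, 1.0 or 2.0 μM etoposide or 1.0, 3.0 or 10 μM test nucleoside; mean of scored comets per sample with SE and 80% confidence interval.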

SK-BR-3 [4] = assay: Induction of DNA damage in human SK-BR-3 cells assessed as increase in tail DNA measured at 3 uM after 72 hrs by neutral comet assay relative to control; assay type: functional; details: in the assay text read “alkaline comet assay” for “neutral comet assay”; outline: as §2
SK-BR-3 [5] = assay: Induction of DNA damage in human SK-BR-3 cells assessed as increase in tail DNA measured at 10 uM after 72 hrs by neutral comet assay relative to control; assay type: functional; details: in the assay text read “alkaline comet assay” for “neutral comet assay”; outline: as §2
SK-BR-3 [6] = assay: Induction of DNA damage in human SK-BR-3 cells assessed as increase in tail DNA measured at 0.5 uM after 72 hrs by neutral comet assay relative to control; assay type: functional; details: in the assay text read “alkaline comet assay” for “neutral comet assay”; outline: as §2
SK-BR-3 [7] = assay: Induction of DNA damage in human SK-BR-3 cells assessed as increase in tail DNA measured at 2 uM after 72 hrs by neutral comet assay relative to control; assay type: functional; details: in the assay text read “alkaline comet assay” for “neutral comet assay”; outline: as §2

| SMILES | IC50 (KG-1) [nM] | IC50 (HCT-116 [1]) [nM] | Activity (SK-BR-3 [3]) [%] | also measured |
| --- | --- | --- | --- | --- |
| CCCCCOC(=O)Nc1nc(=O)n([C@@H]2O[C@H](CO)[C@@H](O)C2(F)F)cc1F | 130 | 370 | – | inhibition in vivo at 25 mg/kg (HCT-116 [2]): 40% |
| Nc1nc(=O)n([C@@H]2O[C@H](CO)[C@@H](O)C2(F)F)cc1F | – | – | 20.7 | Activity (SK-BR-3 [4]): 24.28%; Activity (SK-BR-3 [5]): 26.73% |
| Nc1ccn([C@@H]2O[C@H](CO)[C@@H](O)C2(F)F)c(=O)n1 [GEMCITABINE] | 18 | 50 | – | – |
| CCCCCOC(=O)Nc1nc(=O)n([C@@H]2O[C@H](C)[C@@H](O)[C@H]2O)cc1F [CAPECITABINE] | 8900 | 34200 | – | – |
| COc1cc([C@@H]2c3cc4c(cc3[C@@H](O[C@@H]3O[C@@H]5CO[C@@H](C)O[C@H]5[C@H](O)[C@H]3O)[C@H]3COC(=O)[C@H]23)OCO4)cc(OC)c1O [ETOPOSIDE] | – | – | 24.98 | Activity (SK-BR-3 [6]): 15.87%; Activity (SK-BR-3 [7]): 35.17% |

— ChEMBL document CHEMBL5046312, “Rational Design of an Orally Active Anticancer Fluoropyrimidine, Pencitabine, a Hybrid of Capecitabine and Gemcitabine” (ACS Med Chem Lett, 2022)
